In brackets after ≈: the same amount, converted by molar mass.
Legend:
[1] = system: RXF 393; assay: Growth inhibition of human RXF393 cells after 48 hrs by sulforhodamine B assay; format: functional; conditions: RXF 393, 48 h
Outline: (§1)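 NCI 60 human cancer cell line screen run at the National Cancer Institute. Cells had 48 h continuous exposure, and proliferation was read by sulforhodamine B staining. GI50 (50% growth inhibition) was taken from dose–response curves.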

[2] = system: SF-295; assay: Growth inhibition of human SF295 cells after 48 hrs by sulforhodamine B assay; format: functional; conditions: SF-295, 48 h; outline: as §1
[3] = system: Malme-3M; assay: Growth inhibition of human MALME-3M cells after 48 hrs by sulforhodamine B assay; format: functional; conditions: read-out: pTGI; outline: as §1
[4] = system: HOP-92; assay: Growth inhibition of human HOP92 cells after 48 hrs by sulforhodamine B assay; format: functional; conditions: HOP-92, 48 h; outline: as §1
[5] = system: KM12; assay: Growth inhibition of human KM12 cells after 48 hrs by sulforhodamine B assay; format: functional; conditions: KM12, 48 h; outline: as §1
[6] = system: Mus musculus; assay: Toxicity in DBA2 mouse assessed as change in body weight at 75 mg/kg, ip QD administered on alternate days for 17 days measured on day 23 relative to control; format: organism-based; set-up: dose 75 mg/kg, route intraperitoneal; conditions: in vivo, 408 h
Outline: (§2)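 Healthy female DBA2 mice, 5–7 weeks old, five per group, received 75 mg/kg ip on days 1, 5, 9, 13 and 17. Vehicle was PET (PEG400/ethanol/Tween 80, 6:3:1), 5% glucose and DMSO, with final ethanol 15% and DMSO 10%. Controls received 100 µL vehicle. Body weight was measured every other day. At sacrifice on day 23, blood counts (hematocrit, WBC, granulocytes, platelets) and liver, kidney and spleen appearance and weight were assessed.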

[7] = system: IGROV-1; assay: Growth inhibition of human IGROV1 cells after 48 hrs by sulforhodamine B assay; format: functional; conditions: IGROV-1, 48 h; outline: as §1
[8] = system: M14; assay: Growth inhibition of human M14 cells after 48 hrs by sulforhodamine B assay; format: functional; conditions: M14, 48 h; outline: as §1
[9] = Solubility of the compound in water by multiscreen solubility; format: physicochemical
Outline: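 Aqueous solubility was measured with a modified Multiscreen Solubility filter-plate protocol. The assay ceiling is 500 µM, and two independent experiments were run.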

[10] = system: 786-0; assay: Growth inhibition of human 786-0 cells after 48 hrs by sulforhodamine B assay; format: functional; conditions: 786-0, 48 h; outline: as §1
[11] = system: HCT-116; assay: Growth inhibition of human HCT116 cells after 48 hrs by sulforhodamine B assay; format: functional; conditions: HCT-116, 48 h; outline: as §1
[12] = system: Mus musculus; assay: Toxicity in DBA2 mouse assessed as change in color, weight and size in liver at 75 mg/kg, ip QD administered on alternate days for 17 days measured on day 23 relative to control; format: organism-based; set-up: dose 75 mg/kg, route intraperitoneal; conditions: in vivo, 408 h; outline: as §2
[13] = system: HCC 2998; assay: Growth inhibition of human HCC2998 cells after 48 hrs by sulforhodamine B assay; format: functional; conditions: HCC 2998, 48 h; outline: as §1
[14] = system: HCT-15; assay: Growth inhibition of human HCT15 cells after 48 hrs by sulforhodamine B assay; format: functional; conditions: HCT-15, 48 h; outline: as §1
[15] = system: MCF7; assay: Growth inhibition of human MCF7 cells after 48 hrs by sulforhodamine B assay; format: functional; conditions: MCF7, 48 h; outline: as §1
[16] = system: A549; assay: Growth inhibition of human A549 cells after 48 hrs by sulforhodamine B assay; format: functional; conditions: A549, 48 h; outline: as §1
[17] = Ratio of EC50 for microtubule depolymerization in […] cells to IC50 for human MDA-MB-435 cells
[18] = system: UACC-257; assay: Growth inhibition of human UACC257 cells after 48 hrs by sulforhodamine B assay; format: functional; conditions: UACC-257, 48 h
Outline: (§3)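 Tested in the NCI 60 human cancer cell line panel. Cells were exposed continuously for 48 h and proliferation was read by sulforhodamine B staining. GI50 (concentration for 50% growth inhibition), TGI (total growth inhibition) and LC50 were taken from dose–response curves.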

[19] = system: Mus musculus; assay: Toxicity in DBA2 mouse assessed as change in color, weight and size in spleen at 75 mg/kg, ip QD administered on alternate days for 17 days measured on day 23 relative to control; format: organism-based; set-up: dose 75 mg/kg, route intraperitoneal; conditions: in vivo, 408 h; outline: as §2
[20] = system: U-251; assay: Growth inhibition of human U251 cells after 48 hrs by sulforhodamine B assay; format: functional; conditions: U-251, 48 h; outline: as §3
[21] = system: HOP-62; assay: Growth inhibition of human HOP62 cells after 48 hrs by sulforhodamine B assay; format: functional; conditions: HOP-62, 48 h; outline: as §1
[22] = system: LOX IMVI; assay: Growth inhibition of human LOXIMVI cells after 48 hrs by sulforhodamine B assay; format: functional; outline: as §1
[23] = system: MDA-MB-435; assay: Growth inhibition of human MDA-MB-435 cells after 48 hrs by sulforhodamine B assay; format: functional; conditions: MDA-MB-435, 48 h; outline: as §1
[24] = system: Mus musculus; assay: Toxicity in DBA2 mouse assessed as change in granulocyte count at 75 mg/kg, ip QD administered on alternate days for 17 days measured on day 23 relative to control; format: organism-based; set-up: dose 75 mg/kg, route intraperitoneal; conditions: in vivo, 408 h; outline: as §2
[25] = system: L1210; assay: Antitumor activity against mouse L1210 cells xenografted in DBA2 mouse assessed as reduction in tumor volume at 50 mg/kg, ip QD administered on alternate days for 17 days measured on day 23; format: functional; conditions: route intraperitoneal
Outline: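 Female DBA2 mice, 5–7 weeks old, four per group. L1210 cells, passaged through a mouse, were washed three times in PBS and resuspended at 4.0 × 10^6 cells/mL. 100 µL (200,000 cells) was given sc to the flank on day 0. Vehicle-only controls. Tumor length and width were measured by caliper, and volume was compared on day 23.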

[26] = system: SNB-75; assay: Growth inhibition of human SNB75 cells after 48 hrs by sulforhodamine B assay; format: functional; conditions: SNB-75, 48 h; outline: as §3
[27] = system: DU-145; assay: Growth inhibition of human DU145 cells after 48 hrs by sulforhodamine B assay; format: functional; conditions: DU-145, 48 h; outline: as §1
[28] = system: NCI-H23; assay: Growth inhibition of human NCI-H23 cells after 48 hrs by sulforhodamine B assay; format: functional; conditions: NCI-H23, 48 h; outline: as §1
[29] = system: PC-3; assay: Growth inhibition of human PC3 cells after 48 hrs by sulforhodamine B assay; format: functional; conditions: PC-3, 48 h; outline: as §1
[30] = system: NCI-H322M; assay: Growth inhibition of human NCI-H322M cells after 48 hrs by sulforhodamine B assay; format: functional; outline: as §1
[31] = system: T47D; assay: Growth inhibition of human T47D cells after 48 hrs by sulforhodamine B assay; format: functional; outline: as §3
[32] = system: SK-MEL-2; assay: Growth inhibition of human SK-MEL-2 cells after 48 hrs by sulforhodamine B assay; format: functional; conditions: SK-MEL-2, 48 h; outline: as §1
[33] = Growth inhibition of human NCI-ADR-RES cells after 48 hrs by sulforhodamine B assay; format: functional; outline: as §1

SMILES: COc1ccc(/C=C(/C(C)=O)c2cc(OC)c(OC)c(OC)c2)cc1O
- GI50 [1]: 219 nM
- GI50 [2]: 263 nM
- TGI ([2]; read-out: pTGI (converted)): 1050 nM
- TGI [3]: > 100000 nM
- GI50 [4]: 3310 nM
- TGI ([4]; read-out: pTGI): > 100000 nM
- GI50 [5]: 112 nM
- TGI ([5]; read-out: pTGI (converted)): 1950 nM
- Activity [6]: Non-toxic
- GI50 [7]: 316 nM
- TGI ([7]; read-out: pTGI): > 100000 nM
- GI50 [8]: 209 nM
- TGI ([8]; read-out: pTGI): > 100000 nM
- solubility [9]: 456 µM (≈ 163 µg/mL)
- GI50 [10]: 562 nM
- TGI ([10]; read-out: pTGI (converted)): 44700 nM
- GI50 [11]: 331 nM
- TGI ([11]; read-out: pTGI): > 100000 nM
- Activity [12]: Non-toxic
- GI50 [13]: 1320 nM
- TGI ([13]; read-out: pTGI (converted)): 11500 nM
- GI50 [14]: 398 nM
- TGI ([14]; read-out: pTGI): > 100000 nM
- GI50 [15]: 195 nM
- TGI ([15]; read-out: pTGI): > 100000 nM
- GI50 [16]: 468 nM
- TGI ([16]; read-out: pTGI): > 100000 nM
- Ratio [17]: 10
- GI50 [18]: 186 nM
- TGI ([18]; read-out: pTGI): > 100000 nM
- Activity [19]: Non-toxic
- GI50 [20]: 324 nM
- TGI ([20]; read-out: pTGI): > 100000 nM
- GI50 [21]: 589 nM
- TGI ([21]; read-out: pTGI): > 100000 nM
- GI50 [22]: 417 nM
- TGI ([22]; read-out: pTGI): > 100000 nM
- GI50 [23]: 25.7 nM
- TGI ([23]; read-out: pTGI (converted)): 75.9 nM
- Activity [24]: Non-toxic
- inhibition in vivo at 50 mg/kg [25]: 35%
- GI50 [26]: 257 nM
- TGI ([26]; read-out: pTGI): > 100000 nM
- GI50 [27]: 257 nM
- TGI ([27]; read-out: pTGI (converted)): 813 nM
- GI50 [28]: 355 nM
- TGI ([28]; read-out: pTGI): > 100000 nM
- GI50 [29]: 191 nM
- TGI ([29]; read-out: pTGI): > 100000 nM
- GI50 [30]: 513 nM
- TGI ([30]; read-out: pTGI): > 100000 nM
- GI50 [31]: 100000 nM
- TGI ([31]; read-out: pTGI): > 100000 nM
- GI50 [32]: 513 nM
- TGI ([32]; read-out: pTGI): > 100000 nM
- GI50 [33]: 110 nM

Reference: ChEMBL document CHEMBL1765023, “Acetyl analogs of combretastatin A-4: synthesis and biological studies” (Bioorg Med Chem, 2011)
